Test results published in ChEMBL document CHEMBL1141042, “Correlation of cytotoxic activity of betulinines and their hydroxy analogues” (Bioorg Med Chem Lett, 2005).

How the values were obtained:
Assay type in all cases: functional, cell-based
[1] = system: HT-29; assay: Concentration required to kill 50 % of human colon cancer cell line HT-29
Summary of the method: (§1)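 MTT assay. Cells at 2500–30,000/well were preincubated 24 h at 37 C, 5% CO2. Fourfold dilutions of compound in 10% DMSO were added, in duplicate, and exposure ran 72 h at 37 C. MTT was then added for 1–4 h, formazan was dissolved in 10% SDS (pH 5.5) overnight, and OD was read at 540 nm. Survival was calculated versus control wells, with IC50 from dose–response curves.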

[2] = system: K562; assay: Concentration required to kill 50 % of human paclitaxel-resistant subline of K562 cells (K-562-Tax); summary of the method: as §1
[3] = system: SK-MEL-2; assay: Concentration required to kill 50 % of human melanoma SK-MEL2 cells; summary of the method: as §1
[4] = system: CCRF-CEM; assay: Concentration required to kill 50 % of human T-lymphoblastic leukemia cell line (CEM); summary of the method: as §1
[5] = system: PC-3; assay: Concentration required to kill 50 % of human prostate cancer PC3 cells; summary of the method: as §1
[6] = system: K562; assay: Concentration required to kill 50 % of human chronic myelogenous leukemia cell line K562; summary of the method: as §1
[7] = Homo sapiens, HT-29, read-out: IC50
[8] = Homo sapiens, K562, read-out: IC50
[9] = Homo sapiens, SK-MEL-2, read-out: IC50
[10] = Homo sapiens, CCRF-CEM, read-out: IC50
[11] = Homo sapiens, PC-3, read-out: IC50

Row | SMILES | IC50 ([1]; ht-29) | IC50 ([2]; k562) | IC50 ([3]; sk-mel-2) | IC50 ([4]; ccrf-cem) | IC50 ([5]; pc-3) | IC50 ([6]; k562) | IC50 [1, 7] | IC50 [2, 8] | IC50 [3, 9] | IC50 [4, 10] | IC50 [5, 11] | IC50 [6, 8]
1 | CC(=O)O[C@H]1CC[C@@]2(C)C(CC[C@]3(C)C2CCC2C4=C(C(C)C)C(=O)C[C@]4(C(=O)OCc4ccccc4)CC[C@]23C)C1(C)C (some centres not stated) | 250 uM l-1 | 250 uM l-1 | 250 uM l-1 | 250 uM l-1 | 250 uM l-1 | 245 uM l-1 |  |  |  |  |  | 
2 | CC(=O)O[C@H]1CC[C@@]2(C)C(CC[C@]3(C)C2CCC2C4=C(C(C)C)C(=O)C[C@]4(CO)CC[C@]23C)C1(C)C (some centres not stated) |  |  |  |  |  |  | 33 µM | 35 µM | 84 µM | 28 µM | 39 µM | 37 µM
3 | CC(=O)OC[C@@]12CC[C@]3(C)C(CCC4[C@@]5(C)CC[C@H](O)C(C)(C)C5CC[C@]43C)C1=C(C(C)C)C(=O)C2 (some centres not stated) |  |  |  | 250 uM l-1 | 163 uM l-1 |  | 93 µM | 59 µM | 85 µM |  |  | 39 µM
4 | CC(C)C1=C2C3CCC4[C@@]5(C)CC[C@H](O)C(C)(C)C5CC[C@@]4(C)[C@]3(C)CC[C@@]2(CO)CC1=O (some centres not stated) | > 250 uM l-1 | > 250 uM l-1 | > 250 uM l-1 | > 250 uM l-1 | > 250 uM l-1 | > 250 uM l-1 |  |  |  |  |  | 
5 | CC(=O)OC[C@@]12CC[C@]3(C)C(CCC4[C@@]5(C)CC[C@H](OC(=O)CCl)C(C)(C)C5CC[C@]43C)C1=C(C(C)C)C(=O)OC2=O (some centres not stated) | 216 uM l-1 | 220 uM l-1 | 121 uM l-1 | 162 uM l-1 | 250 uM l-1 | 181 uM l-1 |  |  |  |  |  | 
6 | CC(=O)O[C@H]1CC[C@@]2(C)C(CC[C@]3(C)C2CCC2C4=C(C(C)C)C(=O)C[C@]4(C(=O)O)CC[C@]23C)C1(C)C (some centres not stated) | 149 uM l-1 | > 250 uM l-1 | 128 uM l-1 | > 250 uM l-1 | 117 uM l-1 | > 250 uM l-1 |  |  |  |  |  | 
7 | CC(C)C1=C2C3CCC4[C@@]5(C)CC[C@H](O)C(C)(C)C5CC[C@@]4(C)[C@]3(C)CC[C@@]2(C(=O)O)CC1=O (some centres not stated) |  |  | 160 uM l-1 |  |  |  | 33 µM | 34 µM |  | 29 µM | 40 µM | 30 µM
8 | COC(=O)[C@@]12CC[C@]3(C)C(CCC4[C@@]5(C)CC[C@H](OC(C)=O)C(C)(C)C5CC[C@]43C)C1=C(C(C)C)C(=O)C2=O (some centres not stated) |  |  |  |  |  |  | 33 µM | 36 µM | 87 µM | 16 µM | 34 µM | 29 µM
9 | CC(=O)OC[C@@]1(C(=O)O)CC[C@]2(C)C(CCC3[C@@]4(C)CC[C@H](OC(=O)CCl)C(C)(C)C4CC[C@]32C)C1=O (some centres not stated) |  |  |  |  |  |  | 3.6 µM | 0.4 µM | 1.3 µM | 1 µM | 2.3 µM | 0.2 µM
10 | COC(=O)[C@@]12CC[C@]3(C)C(CCC4[C@@]5(C)CC[C@H](O)C(C)(C)C5CC[C@]43C)C1=C(C(C)C)C(=O)C2=O (some centres not stated) |  |  | 138 uM l-1 |  |  |  | 54 µM | 46 µM |  | 44 µM | 72 µM | 35 µM
11 | CCOC(=O)[C@@]12CC[C@]3(C)C(CCC4[C@@]5(C)CC[C@H](O)C(C)(C)C5CC[C@]43C)C1=C(C(C)C)C(=O)C2=O (some centres not stated) | 176 uM l-1 |  | 140 uM l-1 | 210 uM l-1 | 165 uM l-1 | 239 uM l-1 |  | 85 µM |  |  |  | 
12 | CCOC(=O)[C@@]12CC[C@]3(C)C(CCC4[C@@]5(C)CC[C@H](OC(C)=O)C(C)(C)C5CC[C@]43C)C1=C(C(C)C)C(=O)C2 (some centres not stated) | 224 uM l-1 | 206 uM l-1 | 216 uM l-1 | 102 uM l-1 | 244 uM l-1 |  |  |  |  |  |  | 59 µM
13 | CCOC(=O)[C@@]12CC[C@]3(C)C(CCC4[C@@]5(C)CC[C@H](O)C(C)(C)C5CC[C@]43C)C1=C(C(C)C)C(=O)C2 (some centres not stated) |  |  |  |  |  |  | 13 µM | 19 µM | 80 µM | 18 µM | 33 µM | 17 µM
14 | C=C(C)[C@@H]1CC[C@]2(CO)CC[C@]3(C)[C@H](CC[C@@H]4[C@@]5(C)CC[C@H](O)C(C)(C)[C@@H]5CC[C@]43C)[C@@H]12 [BETULIN] | > 250 uM l-1 | > 250 uM l-1 | > 250 uM l-1 | > 250 uM l-1 | > 250 uM l-1 | > 250 uM l-1 |  |  |  |  |  | 
15 | COC(=O)[C@@]12CC[C@]3(C)C(CCC4[C@@]5(C)CC[C@H](O)C(C)(C)C5CC[C@]43C)C1=C(C(C)C)C(=O)C2 (some centres not stated) |  |  |  |  |  |  | 38 µM | 36 µM | 80 µM | 26 µM | 38 µM | 38 µM
16 | CC(=O)OC[C@@]12CC[C@]3(C)C(CCC4[C@@]5(C)CC[C@H](OC(C)=O)C(C)(C)C5CC[C@]43C)C1=C(C(C)C)C(=O)C2 (some centres not stated) | > 250 uM l-1 | > 250 uM l-1 | > 250 uM l-1 | > 250 uM l-1 | > 250 uM l-1 | > 250 uM l-1 |  |  |  |  |  | 
17 | C=C1CC[C@]2(C)C(CCC3[C@@]4(C)CC[C@H](OC(C)=O)C(C)(C)C4CC[C@]32C)C1=O (some centres not stated) | 129 uM l-1 |  |  | > 250 uM l-1 | 143 uM l-1 |  |  | 1.1 µM | 2.1 µM |  |  | 0.4 µM
18 | CCOC(=O)[C@@]12CC[C@]3(C)C(CCC4[C@@]5(C)CC[C@H](OC(C)=O)C(C)(C)C5CC[C@]43C)C1=C(C(C)C)C(=O)C2=O (some centres not stated) |  | 130 uM l-1 | 148 uM l-1 |  |  |  | 93 µM |  |  | 38 µM | 87 µM | 59 µM
19 | COC(=O)[C@@]12CC[C@]3(C)C(CCC4[C@@]5(C)CC[C@H](OC(C)=O)C(C)(C)C5CC[C@]43C)C1=C(C(C)C)C(=O)C2 (some centres not stated) | 149 uM l-1 |  | 165 uM l-1 |  | 246 uM l-1 |  |  | 96 µM |  | 44 µM |  | 34 µM
20 | CC(=O)OC[C@@]12CC[C@]3(C)C(CCC4[C@@]5(C)CC[C@H](OC(=O)CCl)C(C)(C)C5CC[C@]43C)C1=C(C(C)C)C(=O)C2 (some centres not stated) | 110 uM l-1 |  | 229 uM l-1 |  | 242 uM l-1 | 110 uM l-1 |  | 97 µM |  | 44 µM |  | 
21 | CC(=O)OC[C@@]12CC[C@]3(C)C(CCC4[C@@]5(C)CC[C@H](OC(=O)CCl)C(C)(C)C5CC[C@]43C)C1=C(C(C)C)C(=O)C2=O (some centres not stated) | > 250 uM l-1 | > 250 uM l-1 | 170 uM l-1 | 242 uM l-1 | 208 uM l-1 | 231 uM l-1 |  |  |  |  |  | 
22 | CC(C)C1=C2C3CCC4[C@@]5(C)CC[C@H](O)C(C)(C)C5CC[C@@]4(C)[C@]3(C)CC[C@@]2(C(=O)OCc2ccccc2)CC1=O (some centres not stated) |  |  | 156 uM l-1 |  |  |  | 21 µM | 28 µM |  | 26 µM | 37 µM | 27 µM
